APJ ag – APJ receptor agonism; P35414; CHO-K1 APJ PathHunter beta-arrestin, luminescence; 0% DMSO wells, 100% apelin; activation, % at 20 µM; hit rate 0.11% among 330,000;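 active means activation more than six SD over the plate average, tested at 20 µM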
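Test system: CHO-K1 APJ beta-arrestin complementation cell line. Amount: cell density 1000 per well. Controls: DMSO negative, 10 nM Apelin-13 positive. Signal: luminescent beta-gal fragment complementation, chemiluminescent substrate. Read-out basis: agonist-driven arrestin binding to APJ. Timing: compound stimulation 90 min at 25 °C, detection 60 min.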
CCR6 antagonist – blocks CCL20-driven beta-arrestin recruitment at human CCR6; inhibition, % at 20 µM; hit rate 0.49% among 340,000; CHO-K1 CCR6 PathHunter beta-arrestin, luminescence, CCL20-stimulated; P51684;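 active means compounds whose inhibition of the agonist-driven luminescence signal at 20 µM reaches about 50%, limit read from the data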;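 further: cells stimulated with CCL20 at 14 nM final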
Target sequence (P51684 whole entry, looked up): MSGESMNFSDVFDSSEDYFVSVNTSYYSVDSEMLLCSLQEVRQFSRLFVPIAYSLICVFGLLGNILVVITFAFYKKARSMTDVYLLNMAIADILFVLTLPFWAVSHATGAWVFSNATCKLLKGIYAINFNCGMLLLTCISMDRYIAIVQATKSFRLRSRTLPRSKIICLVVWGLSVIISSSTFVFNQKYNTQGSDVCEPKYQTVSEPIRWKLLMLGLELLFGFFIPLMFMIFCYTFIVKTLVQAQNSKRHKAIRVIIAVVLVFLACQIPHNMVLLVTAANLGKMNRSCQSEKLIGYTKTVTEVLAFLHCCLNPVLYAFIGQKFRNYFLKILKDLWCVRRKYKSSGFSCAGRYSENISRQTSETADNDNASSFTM
CXCR6 block – inhibitors of human CXCR6 receptor; CHO-K1 PathHunter CXCR6 beta-arrestin, luminescence; inhibition, % at 20 µM; hit rate 0.36% among 360,000; in the data active means inhibition above about 34%, passing the limit was not always enough;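 further: antagonist mode with CXCL16 agonist at 10 nM final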
m5-HT2A agonist – mouse HTR2A agonism via beta-arrestin recruitment; P35363; CHO-K1 mHTR2A beta-arrestin complementation, luminescence; percent of 30 µM serotonin response; activation, % at 7.6 µM; hit rate 0.66% among 360,000; AID 624169;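 active means activation above a run cutoff, the mean activation of all tested compounds plus 3 SD, cut at about 14% in these data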
APJ antagonist – APJ receptor antagonism. AID 2521. inhibition, % at 20 µM. P35414. CHO-K1 APJ beta-arrestin complementation, luminescence. hit rate 0.32% among 330,000;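 active means inhibition above about 40% at 20 µM, limit read from the data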;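 further: cells challenged with 10 nM apelin-13 agonist together with compound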
EBI2 antag – blocks human EBI2 receptor beta-arrestin signaling; P32249; EBI2 beta-arrestin recruitment, luminescence, 7a,25-OHC stimulated; inhibition, % at 5 µM; hit rate 0.81% among 360,000; AID 651636; in the data active means inhibition above about 38%;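 further: enzyme fragment complementation signal reports receptor beta-arrestin coupling in cells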
EBI2 conf – EBI2 (human) antagonism, single concentration confirmation; shares compounds with EBI2 antag; EBI2 beta-arrestin luminescence, 7a,25-OHC antagonism; inhibition, % at 5 µM; hit rate 29% among 2,400;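 active means inhibition of at least 50%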
EBI2 agonist – counter-screen for EBI2 antagonists: EBI2 agonist activity; AID 652000; 2,400 tested, under 10 active; EBI2-expressing cells, agonist mode, luminescence, 60 min; 0% vehicle, 100% 7α,25-dihydroxycholesterol control; activation, % at 5 µM; shares compounds with EBI2 antag;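 active means activation of at least 50%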
bGal counter – beta-galactosidase inhibition counter-screen. inhibition, % at 5 µM. hit rate 1% among 2,400. shares compounds with EBI2 antag. purified beta-galactosidase, luminescent Galacton Star, 15 min;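 active means replicate-average signal at least 3 plate SD below neutral wells, shown as high inhibition, flagging enzyme-inhibiting false positives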;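 further: higher means stronger loss of beta-gal luminescence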
Numbers stand for hits; - = inactive; . = no result shown. In the library only some 2.1% were active in any assay of this set; here they are far more common.

SMILES	APJ ag	CCR6 antagonist	CXCR6 block	m5-HT2A agonist	APJ antagonist	EBI2 antag	EBI2 conf	EBI2 agonist	bGal counter
N#Cc1cc(-c2ccc(Cl)cc2)cn(Cc2c(Cl)cccc2Cl)c1=O	-	-	-	-	-	45.5	-	-	-
O=C(c1ccc(S(=O)(=O)N2CCCCCC2)cc1)N1CCN(c2ccccc2F)CC1	-	-	-	-	-	-	.	.	.
Cc1ccc(OCC(=O)N2CCN(c3nnc(-c4ccccc4)c4ccccc34)CC2)cc1	-	-	-	-	-	90	86	-	-
COc1ccc(OCCSc2ccc(S(=O)(=O)N3CCCC3)cn2)cc1	-	-	-	-	-	-	.	.	.
Cc1ccc(Cl)cc1N1CCN(C(=O)c2cc3c(=O)[nH]c4ccccc4c3n2C)CC1	-	-	-	-	-	72.9	63.2	-	-
COc1ccc(C(=O)N2CCC(C(=O)c3ccc(F)cc3)CC2)cc1	-	-	-	-	-	58.7	-	-	-
O=C(NC1CCCCC1)c1ccc(CNc2nc(=S)[nH]c3ccccc23)cc1	-	-	-	-	-	-	.	.	.
CC(C)Oc1cc(F)ccc1-c1cc(C(=O)Nc2cccc(C(F)(F)F)c2)[nH]n1	.	.	-	-	.	42	-	-	-
Cc1ccc(S(=O)(=O)Nc2ccc(-n3cnnn3)cc2)c(C)c1	-	-	-	-	-	-	.	.	.
O=C(NCc1ccco1)c1cc([N+](=O)[O-])ccc1N1CCCCC1	-	-	-	-	-	53	-	-	-
Nc1c(S(=O)(=O)c2ccccc2)c2nc3ccccc3nc2n1/N=C/c1cccc(O)c1	-	-	-	-	-	68.4	-	-	-
O=[N+]([O-])c1ccc(N2CCN(C(=S)NCc3ccc(Cl)cc3)CC2)cc1	-	-	-	-	-	51.9	-	-	-
O=C(c1ccc2ccccc2c1)N1CCN(c2ccc([N+](=O)[O-])c(N3CCOCC3)c2)CC1	-	-	-	-	-	47.2	-	-	-
CCOc1ccc(NC(=S)Nc2ccc(OC(F)(F)F)cc2)cc1	-	-	-	-	-	76	53	-	-
Cc1ccc2c(CC(=O)N3CCN(S(=O)(=O)c4ccc5c(c4)OCCO5)CC3)coc2c1	-	-	-	-	-	50	-	-	-
O=C(CSc1ccc(F)cc1)N1CCC(c2nc3ccccc3s2)CC1	-	-	-	-	-	46.0	-	-	-
Cc1onc(-c2ccccc2Cl)c1C(=O)NCc1ccccc1	-	-	-	-	-	-	.	.	.
COc1ccc(/C=C(\C#N)C(=O)Nc2cc(S(=O)(=O)N3CCOCC3)ccc2N2CCCC2)cc1	-	-	-	-	-	80.1	83.9	-	-
Cc1cccc2cc(CN(CC3CCCO3)C(=O)c3cccs3)c(=O)[nH]c12 (configuration not stated)	-	-	-	-	-	-	.	.	.
COc1ccc(-n2c(Cc3cccn3C)nnc2SCC(=O)Nc2cccc(F)c2)cc1	-	-	-	-	-	55.8	-	-	-
O=C(O)c1ccc2c(c1)S(=O)(=O)c1cc(Cl)ccc1C2=O	-	-	-	-	-	-	.	.	.
CCOC(=O)Nc1ccc2c(CN3CCN(S(=O)(=O)c4ccc(C(C)C)cc4)CC3)cc(=O)oc2c1	-	-	-	-	-	55	-	-	-
O=C(Nc1ccccc1C(=O)O)c1cccc(NC(=O)c2ccc(Br)o2)c1	-	-	-	-	-	-	.	.	.
Cc1cccc(C)c1NC(=O)C1(N(Cc2ccco2)C(=O)Cn2nnnc2N)CCCCC1	-	-	-	-	-	-	.	.	.
CN(CC(=O)Nc1ccc(F)c(F)c1F)C(=O)CC1OC(=O)c2ccccc21 (configuration not stated)	-	-	-	-	-	-	.	.	.
SMILES	APJ ag	CCR6 antagonist	CXCR6 block	m5-HT2A agonist	APJ antagonist	EBI2 antag	EBI2 conf	EBI2 agonist	bGal counter
CC(=O)Nc1cc2c3ccccc3ccc2c2ccccc12	.	-	-	-	.	-	.	.	.
O=C1N=C(N2CCCCC2)S/C1=C\c1ccc(Cl)cc1	-	-	-	-	-	85.7	54.7	-	-
O=C(NC1CCCC1)C1CCN(C(=O)c2ccc(-c3ccccc3)cc2)CC1	-	-	-	-	-	49.4	-	-	-
CSc1ccc(NC(=O)N2CCC(C(=O)c3ccc(F)cc3)CC2)cc1	-	-	-	-	-	63.8	54.7	-	-
CCNC(=S)NN=C1CCC(C(C)(C)C)CC1 (configuration not stated)	-	-	-	-	-	-	.	.	.
Cc1[nH]c2ccc(C(=O)N3CCN(c4ccc(F)cc4)CC3)cc2c1C	-	-	-	-	-	78	72	-	-
Cc1ccc(S(=O)(=O)N2CCN(Cc3nc4ccccc4[nH]3)CC2)cc1C	-	-	-	-	-	-	.	.	.
CN(C)S(=O)(=O)c1cccc(COC(=O)c2cc([N+](=O)[O-])ccc2N2CCOCC2)c1	-	-	-	-	-	-	.	.	.
COc1ccc(CCNC(=O)C23CN(Cc4ccccc4)CC2C(c2cccc([N+](=O)[O-])c2)=NO3)cc1 (configuration not stated)	-	-	-	-	-	51.8	-	-	-
CCCc1nn(-c2ccccc2)c2c1C(c1cccs1)C(C#N)=C(N)O2 (configuration not stated)	-	-	-	-	-	53.5	59.8	-	-
COc1cccc(NC(=O)Cn2c3ccccc3c3nc4n(c(=O)c32)CCCS4)c1	-	-	-	-	-	83	-	-	-
O=C(COC(=O)/C=C/c1cccs1)NC(c1ccccc1)c1ccccc1	-	-	-	-	-	61.6	-	-	-
COc1ccc(CC(N)c2csc(NC(=O)Nc3ccc(OC)cc3)n2)cc1 (configuration not stated)	.	.	-	-	.	-	.	.	.
COc1ccc(OCC(=O)N2CCN(S(=O)(=O)c3ccc(Cl)s3)CC2)cc1	-	-	-	-	-	87.0	79.3	-	-
COc1cc(C(=O)N[C@H](C(=O)NC2CCCc3ccccc32)C(C)C)cc(OC)c1OC (some centres not stated)	-	-	-	-	-	-	.	.	.
COc1cc2nc(CN3CCN(S(=O)(=O)c4c(F)cccc4F)CC3)[nH]c(=O)c2cc1OC	-	-	-	-	-	-	.	.	.
CCc1ccc(NC(=O)c2ccc3c(c2)C(=O)N(CCOC)C3Nc2ccc(CC)cc2)cc1 (configuration not stated)	-	-	-	-	-	64.8	62.1	-	-
CCN1CCC(=NNC(=O)CC23CC4CC(CC(C4)C2)C3)CC1	-	-	-	-	-	-	.	.	.
